Measurements published in ChEMBL document CHEMBL1944586, “Malaria-infected mice are completely cured by one 6 mg/kg oral dose of a new monomeric trioxane sulfide combined with mefloquine” (J Med Chem, 2012).

Tests used:
Plasmodium falciparum = assay: Antimalarial activity against Plasmodium falciparum NF54; type: functional, organism-based
Plasmodium berghei [1] = assay: Antimalarial activity against Plasmodium berghei ANKA infected in C57BL/6 mouse assessed as decrease in parasitemia at 18 mg/kg, po administered 24 hrs post-infection measured after 3 days by Giemsa microscopy relative to vehicle treated control; type: functional; design: scale not given: the % may be the effect or the level left
Procedure, shortened: (§1)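 Male C57BL/6J mice, 5 weeks old, about 20 g, infected i.p. on day 0 with 5 × 10⁷ P. berghei ANKA-parasitized erythrocytes. At 24 h post-infection, four mice per group received one oral dose in 7:3 Tween 80:ethanol diluted in water: trioxane 6 mg/kg plus mefloquine HCl 18 mg/kg, or trioxane 7.5 mg/kg plus mefloquine HCl 15 mg/kg. Untreated infected controls were included. Blood parasitemia was read by Giemsa microscopy.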

Mus musculus = assay: Toxicity in Plasmodium berghei ANKA infected C57BL/6 mouse assessed as effect on longevity at 100 mg/kg, po administered 24 hrs post-infection measured after 3 days; type: organism-based; design: dose 100 mg/kg, route oral; details: in vivo, 72 h
Plasmodium berghei [2] = assay: Antimalarial activity against Plasmodium berghei ANKA infected in C57BL/6 mouse assessed as host survival at 100 mg/kg, po administered 24 hrs post-infection (reference value: 6.8 days); type: functional
Plasmodium berghei [3] = assay: Antimalarial activity against Plasmodium berghei ANKA infected in C57BL/6 mouse assessed as host survival at 18 mg/kg, po administered 24 hrs post-infection (reference value: 6.8 days); type: functional
Plasmodium berghei [4] = assay: Antimalarial activity against Plasmodium berghei ANKA infected in C57BL/6 mouse assessed as decrease in parasitemia at 15 mg/kg, po administered 24 hrs post-infection measured after 3 days by Giemsa microscopy relative to vehicle treated control; type: functional; design: scale not given: the % may be the effect or the level left; procedure, shortened: as §1
Plasmodium berghei [5] = assay: Antimalarial activity against Plasmodium berghei ANKA infected in C57BL/6 mouse assessed as host survival at 15 mg/kg, po administered 24 hrs post-infection (reference value: 6.8 days); type: functional

C[C@H]1[C@@H](CCC(=O)Nc2cccc([S@@+](C)[O-])c2)O[C@@H]2O[C@@]3(C)CC[C@H]4[C@H](C)CC[C@@H]1[C@@]24OO3
EC50 (Plasmodium falciparum): 29 nM

CCCCN(CCCC)CC(O)c1cc(Cl)cc2c1-c1ccc(Cl)cc1/C2=C/c1ccc(Cl)cc1 (stereo not given) [LUMEFANTRINE]
Activity (Plasmodium berghei [1]): >99.9%

CSc1cccc(NC(=O)CC[C@H]2O[C@@H]3O[C@@]4(C)CC[C@H]5[C@H](C)CC[C@@H]([C@H]2C)[C@@]35OO4)c1
EC50 (Plasmodium falciparum): 9.1 nM | Activity (Mus musculus): Non-toxic | Survival (Plasmodium berghei [2]): 15 days

CSc1cc(NC(=O)CC[C@H]2O[C@@H]3O[C@@]4(C)CC[C@H]5[C@H](C)CC[C@@H]([C@H]2C)[C@@]35OO4)cc(SC)c1
EC50 (Plasmodium falciparum): 6.5 nM | Activity (Mus musculus): Non-toxic | Survival (Plasmodium berghei [2]): 7.5 days

C[C@H]1[C@@H](CCC(=O)Nc2cccc(S(C)(=O)=O)c2)O[C@@H]2O[C@@]3(C)CC[C@H]4[C@H](C)CC[C@@H]1[C@@]24OO3
EC50 (Plasmodium falciparum): 21 nM

O[C@@H](c1cc(C(F)(F)F)nc2c(C(F)(F)F)cccc12)[C@H]1CCCCN1 (relative stereo) [(S,R)-MEFLOQUINE]
Survival (Plasmodium berghei [3]): 19.8 days | Activity (Plasmodium berghei [4]): >99.9% | Activity (Plasmodium berghei [1]): >99.9% | Survival (Plasmodium berghei [5]): 15.5 days

C[C@H]1[C@@H](CCC(=O)Nc2cccc([S@+](C)[O-])c2)O[C@@H]2O[C@@]3(C)CC[C@H]4[C@H](C)CC[C@@H]1[C@@]24OO3
EC50 (Plasmodium falciparum): 23 nM

C[C@@H]1CC[C@H]2[C@@H](C)C(=O)O[C@@H]3O[C@@]4(C)CC[C@@H]1[C@]32OO4 [ARTEMISININ]
EC50 (Plasmodium falciparum): 10 nM
